Experimental data: ChEMBL document CHEMBL3817745, “Structure-Activity Relationship for the 4(3H)-Quinazolinone Antibacterials” (J Med Chem, 2016)
Values after ≈ are worked out from the molar mass of the structure shown. Active and inactive are the calls of the source. The rule behind the calls is not given here.

What was measured:
[1] = AUC (0 to last) in ICR mouse peritonitis model infected with methicillin resistant Staphylococcus aureus ATCC 27660 at 10 mg/kg, po administered as single dose through gavage measured after 30 hrs by UPLC analysis; format: ADME, organism-based; parameters: dose 10 mg/kg, time 0 - last, route oral; conditions: ICR, in vivo
Method in brief: (§1)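 Female ICR mice, single 10 mg/kg oral gavage in 25% DMSO/55% propylene glycol/20% PBS (2.5 mg/mL); n = 3 per time point; terminal blood 0.5–30 h; plasma protein-precipitated with acetonitrile containing internal standard, quantified by UPLC-UV or MRM against mouse-plasma calibration curve (0–50 μg/mL).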

Bacillus cereus = test: Antibacterial activity against Bacillus cereus ATCC 13061 incubated for 16 to 20 hrs by microdilution method; format: functional
Method in brief: (§2)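 CLSI broth microdilution. 2-fold serial dilutions were made in cation-adjusted Mueller–Hinton broth, with 5% lysed horse blood added for Streptococcus strains, in triplicate. Inoculum 5×10^5 CFU/mL. Plates incubated 36 °C for 16–20 h. MIC taken as the lowest concentration visibly inhibiting growth.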

Staphylococcus aureus [2] = test: Antibacterial activity against mecA-positive multidrug resistant Staphylococcus aureus NRS120 incubated for 16 to 20 hrs by microdilution method; format: functional
Acinetobacter baumannii = test: Antibacterial activity against Acinetobacter baumannii ATCC 17961 incubated for 16 to 20 hrs by microdilution method; format: functional; method in brief: as §2
Escherichia coli = test: Antibacterial activity against Escherichia coli ATCC 25922 incubated for 16 to 20 hrs by microdilution method; format: functional; method in brief: as §2
[3] = Clearance in ICR mouse peritonitis model infected with methicillin resistant Staphylococcus aureus ATCC 27660 at 10 mg/kg, iv administered as single dose measured up to 8 hrs by UPLC analysis; format: ADME, organism-based; conditions: in vivo
Method in brief: (§3)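 Fast PK: female ICR mice (n = 2 per time point) given single tail-vein iv injection at 5, 10 or 20 mg/kg in 25% DMSO/65% propylene glycol/10% water (2.5, 5 or 10 mg/mL); terminal cardiac blood at 5 min, 40 min, 2, 4, 8 h; plasma analysed by UPLC with internal standard calibration.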

Mus musculus = test: Tmax in ICR mouse peritonitis model infected with methicillin resistant Staphylococcus aureus ATCC 27660 at 10 mg/kg, po administered as single dose through gavage by UPLC analysis; format: ADME, organism-based; conditions: in vivo; method in brief: as §1
[4] = Terminal half life in ICR mouse peritonitis model infected with methicillin resistant Staphylococcus aureus ATCC 27660 at 10 mg/kg, iv administered as single dose by UPLC analysis; format: ADME, organism-based; conditions: ICR, in vivo, read-out: beta t1/2
[5] = Volume of distribution in ICR mouse peritonitis model infected with methicillin resistant Staphylococcus aureus ATCC 27660 at 10 mg/kg, iv administered as single dose measured up to 24 hrs by UPLC analysis; format: ADME, organism-based; conditions: ICR, in vivo
[6] = Protein binding in human plasma at 10 uM after 6 hrs by UPLC based equillibrium dialysis method; format: ADME, cell-free; conditions: read-out: PPB (converted)
Staphylococcus aureus [7] = test: Antibacterial activity against mecA-positive multidrug resistant Staphylococcus aureus COL NRS100 incubated for 16 to 20 hrs by microdilution method; format: functional
[8] = Plasma concentration in ICR mouse neutropenic thigh model of methicillin-resistant Staphylococcus aureus NRS70 infection at 20 mg/kg, sc tid administered every 8 hrs starting from 1 hr post infection and measured 7 hrs post last dose by UPLC analysis; format: ADME, organism-based
Method in brief: (§4)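 Neutropenic thigh model (cyclophosphamide 200 mg/kg ip, NRS70 im), sc doses at 1, 9 and 17 h; at 24 h cardiac blood and uninfected thigh taken (n = 8 per group); thigh homogenate supernatant and plasma acetonitrile-quenched with internal standard, analysed by UPLC with MRM detection.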

Streptococcus pyogenes = test: Antibacterial activity against Streptococcus pyogenes ATCC 49399 incubated for 16 to 20 hrs by microdilution method; format: functional; method in brief: as §2
[9] = AUC (0 to last) in ICR mouse peritonitis model infected with methicillin resistant Staphylococcus aureus ATCC 27660 at 10 mg/kg, iv administered as single dose measured up to 8 hrs by UPLC analysis; format: ADME, organism-based; parameters: dose 10 mg/kg, time 0 - last, route intravenous; conditions: ICR, in vivo; method in brief: as §3
[10] = tested on: Staphylococcus epidermidis; test: Antibacterial activity against Staphylococcus epidermidis ATCC 35547 incubated for 16 to 20 hrs by microdilution method; format: functional; method in brief: as §2
Staphylococcus aureus [11] = test: Antibacterial activity against methicillin-resistant Staphylococcus aureus NRS70 in ICR mouse neutropenic thigh infection model assessed as reduction in bacterial load at 20 mg/kg, sc tid administered every 8 hrs starting from 1 hr post infection and measured 7 hrs post last dose; format: functional, organism-based
Method in brief: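 Female ICR mice (n = 8 per group) made neutropenic with ip cyclophosphamide 200 mg/kg at 4 days and 1 day pre-infection; 100 μL NRS70 (~1×10^6 CFU/mL in brain–heart infusion) injected im into right thigh; sc doses at 1, 9, 17 h; thighs harvested at 24 h, homogenized, plated in triplicate on LB agar; log10 CFU/g.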

[12] = Cmax in ICR mouse peritonitis model infected with methicillin resistant Staphylococcus aureus ATCC 27660 at 10 mg/kg, po administered as single dose through gavage measured at 1 hr post dose by UPLC analysis; format: ADME, organism-based; parameters: dose 10 mg/kg, route oral; conditions: in vivo
HepG2 = test: Cytotoxicity against human HepG2 cells incubated for 16 hrs by XTT assay; format: cell-based; conditions: HepG2, 16 h
Method in brief: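 HepG2 cells were tested with an XTT viability read-out, in triplicate. IC50 was obtained by nonlinear regression.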

Klebsiella pneumoniae = test: Antibacterial activity against Klebsiella pneumoniae ATCC 700603 incubated for 16 to 20 hrs by microdilution method; format: functional; method in brief: as §2
[13] = tested on: Staphylococcus haemolyticus; test: Antibacterial activity against Staphylococcus haemolyticus ATCC 29970 incubated for 16 to 20 hrs by microdilution method; format: functional
[14] = Terminal half life in ICR mouse peritonitis model infected with methicillin resistant Staphylococcus aureus ATCC 27660 at 10 mg/kg, po administered as single dose through gavage by UPLC analysis; format: ADME, organism-based; conditions: ICR, in vivo, read-out: beta t1/2; method in brief: as §1
[15] = AUC (0 to infinity) in ICR mouse peritonitis model infected with methicillin resistant Staphylococcus aureus ATCC 27660 at 10 mg/kg, po administered as single dose through gavage by UPLC analysis; format: ADME, organism-based; parameters: dose 10 mg/kg, route oral, time infinity; conditions: ICR, in vivo; method in brief: as §1
Bacillus licheniformis = test: Antibacterial activity against Bacillus licheniformis ATCC 12759 incubated for 16 to 20 hrs by microdilution method; format: functional; method in brief: as §2
Staphylococcus aureus [16] = test: Antibacterial activity against vancomycin/methicillin-resistant Staphylococcus aureus VRS1 clinical isolate incubated for 16 to 20 hrs by microdilution method; format: functional
Staphylococcus aureus [17] = test: Antibacterial activity against vancomycin/methicillin-resistant Staphylococcus aureus VRS2 clinical isolate incubated for 16 to 20 hrs by microdilution method; format: functional
Enterococcus faecalis [18] = test: Antibacterial activity against vancomycin-resistant Enterococcus faecalis 99 clinical isolate incubated for 16 to 20 hrs by microdilution method; format: functional
[19] = Oral bioavailability in ICR mouse peritonitis model infected with methicillin resistant Staphylococcus aureus ATCC 27660 at 10 mg/kg administered as single dose through gavage by UPLC analysis; format: ADME, organism-based; conditions: ICR, in vivo; method in brief: as §1
Enterococcus faecium = test: Antibacterial activity against Enterococcus faecium NCTC 7171 incubated for 16 to 20 hrs by microdilution method; format: functional; method in brief: as §2
Pseudomonas aeruginosa = test: Antibacterial activity against Pseudomonas aeruginosa […] incubated for 16 to 20 hrs by microdilution method; format: functional; method in brief: as §2
Klebsiella aerogenes = test: Antibacterial activity against Enterobacter aerogenes ATCC 35029 incubated for 16 to 20 hrs by microdilution method; format: functional; method in brief: as §2
[20] = Hemolytic activity against human RBC at 64 ug/ml relative to control; format: ADME, cell-based, Erythrocyte; conditions: red blood cells, read-out: Activity
Method in brief: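 Hemolysis was measured at a fixed 64 μg/mL on a 10% red-cell suspension from heparinized human blood. Triton-X served as the positive control, and results are given as percent hemolysis.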

[21] = Drug level in uninfected thighs of ICR mouse neutropenic thigh model of methicillin-resistant Staphylococcus aureus NRS70 infection at 20 mg/kg, sc tid administered every 8 hrs starting from 1 hr post infection and measured 7 hrs post last dose by UPLC analysis; format: ADME, organism-based; conditions: read-out: Drug uptake; method in brief: as §4
Enterococcus faecalis [22] = test: Antibacterial activity against methicillin-susceptible Enterococcus faecalis ATCC 29212 incubated for 16 to 20 hrs by microdilution method; format: functional; method in brief: as §2
Staphylococcus aureus [23] = test: […] activity against methicillin-resistant Staphylococcus aureus NRS70; format: functional; conditions: read-out: MBC99.9
Streptococcus oralis = test: Antibacterial activity against Streptococcus oralis ATCC 9811 incubated for 16 to 20 hrs by microdilution method; format: functional; method in brief: as §2
Staphylococcus aureus [24] = test: Antibacterial activity against methicillin resistant Staphylococcus aureus ATCC 27660 infected in iv dosed ICR mouse model of peritonitis assessed as mouse survival administered at 30 mins and 4.5 hrs post infection measured for 48 hrs; format: functional; conditions: ATCC 27660, iv
Staphylococcus aureus [25] = test: […] activity against multidrug resistant Staphylococcus aureus ATCC 27660; format: functional; conditions: read-out: MBC99.9
[26] = AUC (0 to infinity) in ICR mouse peritonitis model infected with methicillin resistant Staphylococcus aureus ATCC 27660 at 10 mg/kg, iv administered as single dose by UPLC analysis; format: ADME, organism-based; parameters: dose 10 mg/kg, time infinity, route intravenous; conditions: ICR, in vivo
Staphylococcus aureus [27] = test: Antibacterial activity against mecA-positive multidrug resistant Staphylococcus aureus NRS119 incubated for 16 to 20 hrs by microdilution method; format: functional

Question: What does the source list for `N#Cc1ccc(/C=C/c2nc3ccccc3c(=O)n2-c2cccc(C(=O)O)c2)cc1`?
Answer: AUC(0-t) at 30 h [1]: 6800 ng·h/mL; MIC (Bacillus cereus): > 128 µg/mL; MIC (Staphylococcus aureus [2]): 8 µg/mL (≈ 20.3 µM); MIC (Acinetobacter baumannii): ≥ 16 µg/mL; MIC (Escherichia coli): ≥ 16 µg/mL; clearance [3]: 6.9 mL/min/kg; Tmax (Mus musculus): 1 h; half-life [4]: ≥ 1200 min; Vd [5]: 0.3 L/kg; fraction unbound at 6 h, 10 µM [6]: 0.035; MIC (Staphylococcus aureus [7]): 16 µg/mL (≈ 40.7 µM); concentration at 7 h [8]: 1130 ng/mL; MIC (Streptococcus pyogenes): > 128 µg/mL; AUC(0-t) at 8 h [9]: 19700 ng·h/mL; MIC [10]: 1 µg/mL (≈ 2.54 µM); Activity (Staphylococcus aureus [11]): inactive; Cmax [12]: 1300 ng/mL; IC50 (HepG2): 62.9 µg/mL (≈ 160 µM); MIC (Klebsiella pneumoniae): ≥ 16 µg/mL; MIC [13]: 1 µg/mL (≈ 2.54 µM); half-life [14]: > 1200 min; AUC(0-inf) [15]: 12300 ng·h/mL; MIC (Bacillus licheniformis): > 128 µg/mL; MIC (Staphylococcus aureus [16]): 16 µg/mL (≈ 40.7 µM); MIC (Staphylococcus aureus [17]): 2 µg/mL (≈ 5.08 µM); MIC (Enterococcus faecalis [18]): > 128 µg/mL; bioavailability [19]: 50%; MIC (Enterococcus faecium): > 128 µg/mL; MIC (Pseudomonas aeruginosa): ≥ 16 µg/mL; MIC (Klebsiella aerogenes): ≥ 16 µg/mL; hemolysis at 64 ug/ml [20]: < 1%; concentration at 7 h [21]: 24 ng/mL; MIC (Enterococcus faecalis [22]): > 128 µg/mL; MBC (Staphylococcus aureus [23]): 32 µg/mL (≈ 81.3 µM); MIC (Streptococcus oralis): > 128 µg/mL; ED50 (Staphylococcus aureus [24]): 9.4 mg/kg; MBC (Staphylococcus aureus [25]): 64 µg/mL (≈ 163 µM); AUC(0-inf) [26]: 24300 ng·h/mL; MIC (Staphylococcus aureus [27]): 8 µg/mL (≈ 20.3 µM)
